Experimental findings from ChEMBL document CHEMBL1153564 (Antimicrob Agents Chemother, 2008) are described below.

≈ marks a conversion by molar mass, not a printed value. Calls of active or inactive are those of the source. The calls are words filed in the database; no cut-off is given here. Starred links: 1 amine or outer side, 2 acyl side, 3 side chain; linkers in the order of their positions; H or OH if unused. Positions of bridges follow the written chain, without caps; N, C: chain ends. Non-standard residues stand in square brackets, D forms with d. Residues, ends and D or L forms follow the SMILES beside them. *: point of attachment. pTerphenylCO(4''-OnC5H11) = CCCCCOc1ccc(-c2ccc(-c3ccc(C(=O)*)cc3)cc2)cc1; Orn(4R-OH,5R-OH) = O=C([C@H](C[C@@H](O)[C@@H](O)N[*:3])N[*:1])[*:2]; hTyr(3S-OH,4S-OH) = N[C@H](C(=O)O)[C@H](O)[C@@H](O)c1ccc(O)cc1; Pro(3S-OH,4S-Me) = C[C@H]1CN[C@H](C(=O)O)[C@H]1O; Hyp = O=C(O)[C@@H]1C[C@@H](O)CN1

Experiment [1] deals with Nakaseomyces glabratus. The experiment can be described thus: Antifungal activity against Candida glabrata 5376 assessed as complete growth inhibition after 24 hrs by CLSI end point method. Type of experiment: functional. The settings on record: Nakaseomyces glabratus, 5376, 24 h. Put shortly: (§1)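 Two end points were read against the drug-free control well: partial growth inhibition (the CLSI end point) and complete inhibition. Run in duplicate on four separate occasions; the value is the mean. Drug stock was made in DMSO and diluted in 0.9% NaCl.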

The test system of experiment [2] is Candida albicans. The experiment can be described thus: Antifungal activity against Candida albicans K-1 assessed as partial growth inhibition after 24 hrs by CLSI end point method. The experiment is classed as functional. The settings on record: K-1, 24 h. Put shortly:
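CLSI M27-A2 broth dilution. Two end points read against the drug-free control well: partial inhibition (CLSI end point) and complete inhibition. Run in duplicate on four separate occasions; value is the mean. Drug stock in DMSO, diluted in 0.9% NaCl.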

Experiment [3] has as its system Candida albicans. The experiment in a line: Antifungal activity against Candida albicans K-1 infected in neutropenic ICR/Swiss mouse candidiasis model assessed as dose required to maintain […] of 3.90 +/- 0.15 log10CFU per kidney administered intraperitoneally once every 96 hrs measured per 96 hrs. The experiment is classed as functional. Put shortly: (§2)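 Neutropenic mice were infected iv with C. albicans K-1 2 h before therapy. Total doses of 1.25, 5, 20, 80 and 320 mg/kg/96 h were split into 1, 2, 4 or 6 ip doses (q96h, q48h, q24h, q16h), three mice per regimen. Effect is the log10 CFU/kidney relative to untreated controls at 96 h. Static and 1-log doses were taken from a Hill model fit.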

The test system of experiment [4] is Nakaseomyces glabratus. The experiment can be described thus: Antifungal activity against Candida glabrata 33616 assessed as partial growth inhibition after 24 hrs by CLSI end point method. The experiment is classed as functional. The following applies: Nakaseomyces glabratus, 33616, 24 h. The method, boiled down:
as §1

Experiment [5] relates to Nakaseomyces glabratus. The experiment in a line: Antifungal activity against Candida glabrata 5376 infected in neutropenic ICR/Swiss mouse candidiasis model assessed as prolongation of fungal growth suppression at 5 mg/kg, ip administered 2 hrs postinfection as single dose by time-kill assay. The experiment is classed as functional. The settings on record: route intraperitoneal. The method, boiled down: (§3)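 Neutropenic mice were infected i.v. and 2 h later given a single i.p. dose (1.25, 5 or 20 mg/kg). Groups of three treated and three control mice were killed at intervals over 96 h, and kidney CFU were counted on SDA (limit 100 CFU/ml). The post-antifungal effect is t − c: the time for a 1 log10 CFU/kidney increase once serum levels fall below the MIC in treated mice, minus the same time in controls.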

Experiment [6] concerns Candida albicans. The experiment can be described thus: Antifungal activity against Candida albicans 580 infected in neutropenic ICR/Swiss mouse candidiasis model assessed as dose required to maintain […] of 3.81 +/- 0.33 log10CFU per kidney administered intraperitoneally every 24 hrs up to 4 days measured per 24 hrs. The experiment is classed as functional. The method, boiled down: (§4)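 Neutropenic mice (cyclophosphamide sc on days −4, −1 and +2) were infected iv 2 h before therapy. Five total doses from 0.078 to 20 mg/kg/24 h were given ip q24h for 4 days, three mice per regimen. Kidney CFU were measured at the end of therapy. Static and 1-log-kill doses were derived from a Hill sigmoid dose-effect fit.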

Experiment [7] relates to Candida albicans. The experiment in a line: Antifungal activity against Candida albicans 580 infected in neutropenic ICR/Swiss mouse candidiasis model assessed as dose required for 1-log10 reduction in […] per kidney administered intraperitoneally every 24 hrs up to 4 days measured per 24 hrs. The experiment is classed as functional. Put shortly:
as §4

In the next experiment the test system is Candida tropicalis. The experiment in a line: Antifungal activity against Candida tropicalis 98-234 infected in neutropenic ICR/Swiss mouse candidiasis model assessed as fungal count per kidney administered 2 hrs postinfection measured up to 48 hrs. Type of experiment: functional. Put shortly:
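Untreated neutropenic ICR/Swiss female mice infected iv via lateral tail vein (0.1 ml, 6.1 ± 0.51 log10 CFU/ml); kidneys homogenised, serially diluted 1:10 and plated on SDA, counted after 24 h at 35°C; growth in kidneys over 48 h, mean CFU per kidney of three mice, detection limit 100 CFU/ml.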

In experiment [8] the test system is Nakaseomyces glabratus. The experiment in a line: Antifungal activity against Candida glabrata 5376 infected in neutropenic ICR/Swiss mouse candidiasis model assessed as reduction of […] in kidney at 1.25 mg/kg, ip administered 2 hrs postinfection as single dose measured after 96 hrs post dosing by time-kill assay. Type of experiment: functional, organism-based. More on the design: dose 1.25 mg/kg. Put shortly:
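Neutropenic mice given a single ip dose (1.25, 5 or 20 mg/kg) 2 h after tail-vein infection. Kidneys from 3 mice per time point collected nine times over 96 h. Homogenates serially diluted 1:10 and plated on SDA, 24 h at 35°C. Detection limit 100 CFU/ml.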

Experiment [9] concerns Nakaseomyces glabratus. The experiment can be described thus: Antifungal activity against Candida glabrata 5376 infected in neutropenic ICR/Swiss mouse candidiasis model assessed as suppression of fungal regrowth at 5 mg/kg, ip administered 2 hrs postinfection as single dose by time-kill assay. The experiment is classed as functional, organism-based. The arrangement: dose 5 mg/kg. The method, boiled down:
as §3

Experiment [10] relates to Candida albicans. The experiment in a line: Antifungal activity against Candida albicans K-1 infected in neutropenic ICR/Swiss mouse candidiasis model assessed as reduction of […] in kidney at 5 mg/kg, ip administered 2 hrs postinfection as single dose measured within 1 to 4 hrs post dosing by time-kill assay. Type of experiment: functional, organism-based. The arrangement: dose 5 mg/kg. Put shortly:
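Single ip dose (20, 5 or 1.25 mg/kg) given 2 h after iv infection of neutropenic mice with K-1. Three treated and three control mice were sampled at intervals over 96 h for kidney CFU. PAFE is the time for treated burden to rise 1 log10 after serum levels fall below MIC, minus the same time in controls. Free drug was taken as 1%.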

The subject of experiment [11] is Nakaseomyces glabratus. The experiment can be described thus: Antifungal activity against Candida glabrata 5376 assessed as partial growth inhibition after 24 hrs by CLSI end point method. Type of experiment: functional. The following applies: Nakaseomyces glabratus, 5376, 24 h. The method, boiled down: as §1
In experiment [12] the test system is Nakaseomyces glabratus. The experiment in a line: Antifungal activity against Candida glabrata 513 infected in neutropenic ICR/Swiss mouse candidiasis model assessed as dose required for 1-log10 reduction in […] per kidney administered intraperitoneally every 24 hrs up to 4 days measured per 24 hrs. The experiment is classed as functional. Put shortly:
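Neutropenic mouse disseminated candidiasis, with i.p. therapy starting 2 h after i.v. infection. Five total doses of 0.078–20 mg/kg/24 h were given q24h for 4 days, three mice per dose. Kidney CFU were counted at the end and compared with untreated controls. The dose giving a 1 log10 CFU/kidney reduction was derived from the sigmoid Hill dose–effect model.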

The subject of experiment [13] is Candida albicans. The experiment can be described thus: Antifungal activity against Candida albicans K-1 infected in neutropenic ICR/Swiss mouse candidiasis model assessed as dose required to maintain […] of 3.90 +/- 0.15 log10CFU per kidney administered intraperitoneally every 24 hrs up to 4 days measured per 96 hrs. Type of experiment: functional. The method, boiled down:
as §2

The test system of experiment [14] is Nakaseomyces glabratus. The experiment in a line: Antifungal activity against Candida glabrata 5376 infected in neutropenic ICR/Swiss mouse candidiasis model assessed as […] burden per kidney administered intraperitoneally once every 96 hrs measured per 96 hrs. The experiment is classed as functional. The following applies: Nakaseomyces glabratus, 5376, Kidney, ip. Put shortly:
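Neutropenic ICR/Swiss mice infected i.v. with the strain; therapy began 2 h later. Total doses of 1.25–320 mg/kg/96 h were given i.p. as 1, 2, 4 or 6 doses (q96h, q48h, q24h, q16h), three mice per regimen. Kidney CFU were counted after 4 days. Effect is the change from untreated controls at the end of therapy.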

The test system of experiment [15] is Nakaseomyces glabratus. The experiment in a line: Antifungal activity against Candida glabrata 35315 infected in neutropenic ICR/Swiss mouse candidiasis model assessed as fungal count per kidney administered 2 hrs postinfection measured up to 48 hrs. Type of experiment: functional. The method, boiled down: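 Female ICR/Swiss mice (23–27 g) made neutropenic with cyclophosphamide s.c. (150 mg/kg day −4, 100 mg/kg day −1, 100 mg/kg day +2). Infected by tail vein with 0.1 ml inoculum (~6.1 log10 CFU/ml). Kidneys of untreated mice were homogenised and plated on SDA for 24 h at 35°C. Growth over 48 h is given as log10 CFU/kidney.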

For the compound `CCCCCOc1ccc(-c2ccc(-c3ccc(C(=O)N[C@H]4C[C@@H](O)[C@@H](O)NC(=O)[C@@H]5[C@@H](O)[C@@H](C)CN5C(=O)[C@H]([C@@H](C)O)NC(=O)[C@H]([C@H](O)[C@@H](O)c5ccc(O)cc5)NC(=O)[C@@H]5C[C@@H](O)CN5C(=O)[C@H]([C@@H](C)O)NC4=O)cc3)cc2)cc1` [ANIDULAFUNGIN] ({pTerphenylCO(4''-OnC5H11)}-[Orn(4R-OH,5R-OH)]T[Hyp][hTyr(3S-OH,4S-OH)]T[Pro(3S-OH,4S-Me)]; lactam 1-C), the MIC – broadly, the lowest concentration that inhibits growth of the organism – came out at 0.06 µg/mL (≈ 0.0526 µM) in the experiment with Nakaseomyces glabratus [1], 0.015 µg/mL (≈ 0.0132 µM) in the experiment with Candida albicans [2], 1 µg/mL (≈ 0.877 µM) in the experiment with Nakaseomyces glabratus [4] and 0.03 µg/mL (≈ 0.0263 µM) in the experiment on Nakaseomyces glabratus [11]. The Activity in the experiment with Candida albicans [3] was determined as 3.07 mg/kg; in the experiment with Nakaseomyces glabratus [5], 19 h; in the experiment with Candida albicans [6] it was 0.94 mg/kg; with Candida albicans [7], 2.31 mg/kg; with Nakaseomyces glabratus [12] it was 4.13 mg/kg; with Candida albicans [13], 5 mg/kg. Further, the log10cfu in the experiment with Candida tropicalis amounted to 3.84; in the experiment on Nakaseomyces glabratus [15], 0.97. The outcome with Nakaseomyces glabratus [8], with Nakaseomyces glabratus [9] and in the experiment on Candida albicans [10] was Active. In the experiment with Nakaseomyces glabratus [14], the ED50 (commonly the dose at which the effect has come halfway, by size or by number of responders) is 8.12 mg/kg.
